Reference: ChEMBL document CHEMBL1122515, “Structure-activity relationship of the ficin hydrolysis of phenyl hippurates. Comparison with papain, actinidin, and bromelain” (J Med Chem, 1984)

Experiments:
[1] = Michaelis constant (Km), determined by Ficin hydrolysis at pH 6, 25 degrees Centigrade; type: ADME; settings: buffer
How it was run: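 Ficin stock suspension diluted in 0.03 M NaCl-0.01 M EDTA buffer pH 6, activated ~2 h by saturation with 4-thiocresol, then diluted again in the same buffer. Ester hydrolysis followed spectrophotometrically at 25 °C, pH 6, in 3.3% acetonitrile-buffer. Initial rates taken at ≥8 substrate concentrations per ester. Km from least-squares fit of a Lineweaver-Burk plot.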

[2] = The compound was tested and optimum wavelength (λmax) was evaluated
[3] = The compound was tested and spectral absorbance change (Δε) was evaluated
[4] = The compound was tested for optimum wavelength (λmax)

Row | Compound | Log 1/Km [1] | also measured
1 | CC(=O)Nc1cccc(OC(=O)CNC(=O)c2ccccc2)c1 | 3.74 | 
2 | O=C(CNC(=O)c1ccccc1)Oc1cccc(C(F)(F)F)c1 | 4.85 | 
3 | Cc1cc(C)cc(OC(=O)CNC(=O)c2ccccc2)c1 | 4.54 | 
4 | Cc1cccc(OC(=O)CNC(=O)c2ccccc2)c1 | 4.17 | 
5 | O=C(CNC(=O)c1ccccc1)Oc1ccccc1 | 3.9 | 
6 | COc1cc(OC)cc(OC(=O)CNC(=O)c2ccccc2)c1 | 4.52 | 
7 | COc1ccc(OC(=O)CNC(=O)c2ccccc2)cc1 | 3.82 | 
8 | O=C(CNC(=O)c1ccccc1)Oc1cc([N+](=O)[O-])cc([N+](=O)[O-])c1 | 4.69 | 
9 | CC(=O)c1cccc(OC(=O)CNC(=O)c2ccccc2)c1 | 4.11 | λmax [2]: 310 nm; Δε [3]: 1860 M⁻¹ cm⁻¹
10 | O=C(CNC(=O)c1ccccc1)Oc1cccc(Cl)c1 | 4.43 | 
11 | NC(=O)c1ccc(OC(=O)CNC(=O)c2ccccc2)cc1 | 4.17 | 
12 | CC(C)c1ccc(OC(=O)CNC(=O)c2ccccc2)cc1 | 4.33 | λmax [2]: 275 nm; Δε [3]: 1300 M⁻¹ cm⁻¹
13 | Nc1cccc(OC(=O)CNC(=O)c2ccccc2)c1 | 3.72 | 
14 | O=C(CNC(=O)c1ccccc1)Oc1ccc(F)cc1 | 3.53 | 
15 | N#Cc1cccc(OC(=O)CNC(=O)c2ccccc2)c1 | 4.15 | 
16 | N#Cc1ccc(OC(=O)CNC(=O)c2ccccc2)cc1 | 4.27 | 
17 | CC(C)(C)c1cccc(OC(=O)CNC(=O)c2ccccc2)c1 | 5.14 | 
18 | O=C(CNC(=O)c1ccccc1)Oc1ccc(Br)cc1 | 4.13 | λmax [4]: 280 nm; Δε [3]: 1090 M⁻¹ cm⁻¹
19 | O=C(CNC(=O)c1ccccc1)Oc1cccc([N+](=O)[O-])c1 | 4.36 | 
20 | O=C(CNC(=O)c1ccccc1)Oc1cc(Cl)cc(Cl)c1 | 4.98 | 
21 | O=C(CNC(=O)c1ccccc1)Oc1cccc(F)c1 | 3.81 | 
22 | NC(=O)c1cccc(OC(=O)CNC(=O)c2ccccc2)c1 | 3.99 | 
23 | O=C(CNC(=O)c1ccccc1)Oc1cccc(I)c1 | 4.64 | 
24 | O=C(CNC(=O)c1ccccc1)Oc1ccc(Cl)cc1 | 3.91 | 
25 | CCc1cc(C)cc(OC(=O)CNC(=O)c2ccccc2)c1 | 4.79 | 
26 | Cc1ccc(OC(=O)CNC(=O)c2ccccc2)cc1 | 3.82 | 
27 | O=C(CNC(=O)c1ccccc1)Oc1cccc(Br)c1 | 4.75 | 
28 | COc1cccc(OC(=O)CNC(=O)c2ccccc2)c1 | 4.09 | λmax [2]: 280 nm; Δε [3]: 886 M⁻¹ cm⁻¹
29 | O=C(CNC(=O)c1ccccc1)Oc1ccc([N+](=O)[O-])cc1 | 4.5 | 
30 | CC(=O)c1ccc(OC(=O)CNC(=O)c2ccccc2)cc1 | 4.3 | 
